The list is not random: actives were taken first. Their share in the collection is about 2.9%.
TRPC6 inh = mouse TRPC6 channel inhibition; actives 1.1% (n = 310,000); AID 2553; Q61143; B-score at 10 µM; HEK293-TRPC6, membrane potential dye, ACh-evoked depolarization; stronger effect = lower value;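 active = B-score under library mean minus 3 SD, initial fluorescence not abnormally high, positive integrated signal ratio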;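 also: B-score derived from integrated fluorescence ratio over the kinetic read; more negative B-score means stronger inhibition of depolarization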
TRPC4 PAM = TRPC4 (mouse) allosteric potentiation; Q9QUQ5; HEK293 TRPC4beta/mu-opioid, DAMGO EC20, Fluo-4 Ca2+ flux; stronger effect = higher value; B-score at 10 µM; actives 0.42% (n = 310,000);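 active = B-score of calcium response area above 5 SD of library B-scores, with initial fluorescence ratio within 5 SD of library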;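 also: B-score of integrated fluorescence ratio over time as area under calcium response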
TRPC6 act = mouse TRPC6 channel activation; HEK293-TRPC6 membrane potential dye fluorescence; stronger effect = higher value; Q61143; B-score at 10 µM; actives 0.13% (n = 310,000);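 active = B-score of the integrated fluorescence ratio above library mean plus 3 SD, and starting fluorescence ratio within library mean plus 5 SD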;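 also: higher score means more depolarization so channel activation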
Kir21 block = inhibitors of mouse Kir2.1 inward-rectifier potassium channel. B-score at 10 µM. P35561. actives 0.85% (n = 310,000). HEK293-Kir2.1, FluxOR thallium flux fluorescence; stronger effect = lower value;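 active = fluorescence ratio B-score at or below minus 3 SD of library scores, with starting-brightness B-score within 2 SD, cut at about -4.2 in these data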;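 also: channel flux triggered by added potassium and thallium sulfate stimulus; B-score of peak minus minimum fluorescence over baseline after thallium stimulus; more negative B-score means stronger Kir2.1 block with less thallium influx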
TRPC4 inh = TRPC4 (mouse) channel inhibition | Q9QUQ5 | HEK293 TRPC4beta/mu-opioid, DAMGO-evoked Fluo4 calcium flux; stronger effect = lower value | B-score at 10 µM | actives 0.39% (n = 300,000) | AID 2247;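 active = B-score over 3 SD under the library average, no early fluorescence shift, positive overall ratio signal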
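Material: HEK293 cells with stable TRPC4beta plus mu-opioid receptor expression; probe or stimulus: DAMGO in two steps, submaximal then maximal; technique: Fluo4 calcium fluorescence by kinetic imaging, 5 s 1 Hz baseline; measure: integrated fluorescence ratio relative to baseline, converted to per-well B score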
TRPC4 agonist = activators of mouse TRPC4 channel | Q9QUQ5 | HEK293 TRPC4beta/mu-opioid, Fluo4 calcium fluorescence; stronger effect = higher value | B-score at 10 µM | actives 0.49% (n = 310,000);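 active = B-score above 5 SD of library B-scores, and initial fluorescence ratio not above library mean plus 5 SD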;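 also: positive B-score marks a calcium rise read as TRPC4 activation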
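Material: TRPC4beta and mu-opioid receptor HEK293 stable cells | Incubation: 45 min room-temperature Fluo4 loading, 110 s read | Detection: Kinetic Fluo4 calcium fluorescence | Measure: Integrated baseline-normalised fluorescence ratio, converted to per-well B score | Benchmarks: Low control buffer alone, high control maximal DAMGO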
TRPC4 sel inh 2 = second check of whether TRPC6 inhibitors also affect mouse TRPC4; actives 42% (n = 920); HEK293 TRPC4/MOR, membrane potential dye fluorescence; channel activated by saturating DAMGO dose; inhibition, % at 10 µM; shares compounds with TRPC6 inh;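 active = compounds whose fluorescence signal differed from control wells by over 3 SD, either direction, in both duplicate plates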
TRPC4 spec = tests whether TRPC6 inhibitors also affect mouse TRPC4; shares compounds with TRPC6 inh; HEK293 TRPC4/mu-opioid, membrane potential fluorescence; activity change, negative = inhibition, % at 10 µM; actives 61% (n = 920); AID 2777;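 active = rise or fall in signal beyond 3 SD of buffer-only wells in both replicate plates, either sign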;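 also: integrated kinetic ratio of fluorescence range over baseline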
HEK293 MPD ctr 2-1 = parental HEK293 nonspecific activity of TRPC6 inhibitors, second screen; parental HEK293 membrane potential dye fluorescence; maximal acetylcholine challenge after compound addition; signal change vs control, % at 10 µM; actives 31% (n = 920); shares compounds with TRPC6 inh; AID 2779;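 active = membrane potential signal moving either way by over 3 SD of the maximum-effect control, in both duplicate plates, meaning non-specific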
HEK293 MPD ctr-1 = parental HEK293 nonspecific activity of TRPC6 inhibitors. AID 2780. actives 60% (n = 920). shares compounds with TRPC6 inh. membrane potential signal change, % at 10 µM. parental HEK293 membrane potential dye fluorescence;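 active = membrane potential signal shifting up or down by more than 3 SD of buffer-only wells, on both duplicate plates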
HEK293 MPD ctr-2 = parental HEK293 nonspecific activity of TRPC6 modulators; membrane potential signal change, % at 10 µM; membrane potential dye fluorescence; actives 51% (n = 2,400); shares compounds with TRPC6 inh;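 active = membrane potential signal moves up or down beyond 5 SD from buffer-only wells, on both duplicate plates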
HEK293 MPD ctr 2-2 = parental HEK293 nonspecific activity of TRPC6 modulators, second screen. actives 14% (n = 2,400). AID 488926. shares compounds with TRPC6 inh. inhibition, % at 10 µM. membrane potential dye fluorescence; after compound, maximal acetylcholine stimulation;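 active = membrane potential signal drops by more than 5 SD from the mean control signal, in both duplicate plates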;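 also: plate controls were acetylcholine ECmax control wells for no effect and buffer only wells for full effect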
TRPC4 ctr mod = mouse TRPC4 off-target activity of TRPC6 modulators; percent change from control (negative = decrease, positive = increase), % at 10 µM; shares compounds with TRPC6 inh; HEK293 TRPC4/mu-opioid, membrane potential fluorescence; actives 69% (n = 2,400);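 active = membrane potential signal moved up or down beyond 5 SD of buffer control wells, in both duplicate plates, actives on both sides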;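 also: plate controls were assay buffer wells for no effect and DAMGO maximal-effect wells for full effect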
TRPC4 ctr inh 2 = second selectivity test of TRPC6 modulators against mouse TRPC4; shares compounds with TRPC6 inh; actives 55% (n = 2,400); inhibition, % at 10 µM; HEK293 TRPC4/mu-opioid, membrane potential dye fluorescence; stimulated with maximal-effect DAMGO;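 active = drop in membrane potential signal beyond 5 SD of the control wells in both duplicate plates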;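 also: TRPC4 counter screen for TRPC6 hits run under conditions tuned for TRPC6 not TRPC4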
TRPC6 inh conf = confirmation of mouse TRPC6 inhibitors. actives 43% (n = 3,300). shares compounds with TRPC6 inh. HEK293-TRPC6, membrane potential dye, ACh-evoked depolarization. inhibition, % at 10 µM;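 active = fluorescence ratio falls more than 5 SD below the full-stimulation control mean, in both duplicate runs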;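 also: integrated fluorescence ratio of peak minus minimum over baseline after agonist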
TRPC6 act conf = mouse TRPC6 activator confirmation. shares compounds with TRPC6 inh. activation, % at 10 µM. HEK293-TRPC6 membrane potential dye fluorescence, FDSS. actives 11% (n = 2,800);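 active = ratio signal rise beyond 5 SD above unstimulated control wells' mean, seen in both duplicate runs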;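 also: plate controls were buffer EC0 wells for no effect and acetylcholine ECmax response for full effect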
An asterisk follows results filed as active; i = inactive; . = no result shown.

SMILES | TRPC6 inh | TRPC4 PAM | TRPC6 act | Kir21 block | TRPC4 inh | TRPC4 agonist | HEK293 MPD ctr-2 | HEK293 MPD ctr 2-2 | TRPC4 ctr mod | TRPC4 ctr inh 2 | TRPC6 inh conf | TRPC6 act conf | others
Fc1cccc(Cc2noc(CN3CCCN(C4Cc5ccccc5C4)CC3)n2)c1 | -5.07* | i | i | -0.69 | i | i | 202.0%* | i | 27.5%* | 70.5%* | 46.5%* | .
CCOC(=O)c1c[nH]c2c(Cl)ccc(Cl)c2c1=O | -6.06* | i | i | 2.08 | i | i | -324.5%* | i | -39.0%* | 43.0%* | i | i
Cc1ccc(O)c(Sc2cc(C)ccc2O)c1 | -8.44* | i | i | -1.11 | -6* | i | . | . | . | . | 70.9%* | i | TRPC4 sel inh 2=i;TRPC4 spec=-13.4%*;HEK293 MPD ctr 2-1=i;HEK293 MPD ctr-1=-141.0%*
O=C(CN(Cc1cccs1)C(=O)CCC(=O)Nc1nccs1)NCc1ccccc1 | i | i | i | 0.75 | i | i | . | . | . | . | . | .
FC(F)(F)c1ccccc1CNCc1ccncc1 | i | i | i | -0.04 | i | i | . | . | . | . | . | .
O=C(CCn1c(=O)[nH]c2ccsc2c1=O)N1CCN(Cc2ccc3c(c2)OCO3)CC1 | i | i | i | 0.92 | i | i | . | . | . | . | . | .
Cc1cccc2sc(N(CCN(C)C)C(=O)c3ccc4ccccc4c3)nc12 | i | i | i | 1.69 | i | i | . | . | . | . | . | .
OCCN1CNC(=S)NC1 | i | i | i | -0.5 | i | i | . | . | . | . | . | .
CCCCN(CCCC)C(=S)NC(=O)c1ccccc1Cl | i | i | i | 0.41 | i | i | . | . | . | . | . | .
CCCCNC(=O)c1cc2c(=O)n3cccc(C)c3nc2n(CCN2CCOCC2)c1=N | -6.64* | i | i | -1.72 | i | i | . | . | . | . | i | i | TRPC4 sel inh 2=i;TRPC4 spec=i;HEK293 MPD ctr 2-1=-25.5%*;HEK293 MPD ctr-1=i
CCOC(=O)c1ccc(NC(=O)N2CCN(Cc3cccc(F)c3)CC2)cc1 | i | i | i | -0.39 | i | i | . | . | . | . | . | .
O=[N+]([O-])c1cc([N+](=O)[O-])c2c(=Nc3ccccc3)n(-c3ccccc3)n(O)c2c1 | -7.15* | i | i | -0.25 | i | i | . | . | . | . | i | i | TRPC4 sel inh 2=49.5%*;TRPC4 spec=-13.5%*;HEK293 MPD ctr 2-1=i;HEK293 MPD ctr-1=-183.5%*
O=C(Nc1ccc(F)c(Cl)c1)C1CCN(c2ncnc3c2nc2n3CCCCC2)CC1 | i | i | i | -0.64 | i | i | . | . | . | . | . | .
CN1CCN(S(=O)(=O)c2cccc(C(=O)Nc3ccccc3N3CCCCC3)c2)CC1 | i | i | i | -2.04 | i | i | . | . | . | . | . | .
CCCCCCn1cc(C(=O)O)c(=O)c2cc(F)c(N3CCN(C)CC3)cc21 | -5.55* | i | i | 1.69 | i | i | -267.5%* | 70.0%* | -52.0%* | 51.5%* | 44.0%* | i
CC(=O)Oc1c(/C=C(\C#N)C(N)=O)[nH]c2ccccc12 | i | i | 27* | -4.98* | i | i | 657.0%* | i | 169.5%* | i | i | 170.0%*
CC(C)CN1CCN(Cc2cnc(-c3ccc(Cl)cc3)nc2)CC1CCO (centres undefined) | i | i | i | -0.17 | i | i | . | . | . | . | . | .
Clc1cccc(-c2nc(NCCN3CCOCC3)c3ccccc3n2)c1 | i | i | i | 0 | i | i | . | . | . | . | . | .
COc1cc(C(=O)OCC(=O)Nc2c(F)c(F)c(F)c(F)c2F)cc(OC)c1OC | -5.4* | i | i | -1.16 | i | i | i | i | i | i | i | i
CN(C)C=Nc1ncc2c3ccccc3n(CCN(C)C)c2c1C#N | -7.03* | i | i | -0.44 | i | i | . | . | . | . | i | i | TRPC4 sel inh 2=53.5%*;TRPC4 spec=-16.5%*;HEK293 MPD ctr 2-1=i;HEK293 MPD ctr-1=-231.5%*
O=C(NC1CCCC1)c1ccc(CN2CCOCC2)cc1 | i | i | i | 0.8 | i | i | . | . | . | . | . | .
N#Cc1ccc(-c2cn(-c3ccccc3)c3[n+]2CCCS3)cc1 | -5.96* | i | i | 1.7 | i | i | -213.5%* | i | -35.0%* | 38.0%* | i | i
CCOC(=O)c1ccc2c(c1)n(CCCS(=O)(=O)[O-])c(/C=C/c1ccc(Cl)cc1)[n+]2CC | -7.41* | i | i | 0 | i | i | -333.0%* | i | -60.0%* | 61.0%* | 58.5%* | i
Cc1cc([N+](=O)[O-])nn1CC(=O)N(C)Cc1ccccc1 | i | i | i | 0.7 | i | i | . | . | . | . | . | .
COc1ccc(Nc2nc(-c3sc(N)nc3C)cs2)cc1 | i | i | i | 0.21 | i | i | . | . | . | . | . | .
CCOC(=O)c1c(NC(=O)C2C3C=CC(CC3)C2C(=O)O)sc(C)c1CC (centres undefined) | i | i | 12.4* | -1.74 | i | i | 109.5%* | i | 21.0%* | i | i | 60.5%*
